Experimental findings from ChEMBL document CHEMBL2406905, “Improving the antibacterial activity and selectivity of an ultra short peptide by hydrophobic and hydrophilic amino acid stretches” (Bioorg Med Chem Lett, 2013) are described below.

Active and inactive are the calls of the source. The rule behind the calls is not given here. Where only a bound is given, the exact number is not on record here.

Data set [1] is described as follows: (§1) Antibacterial activity against Vibrio cholerae non-O1 non-O139 assessed as growth inhibition after 24 hrs. In kind it is functional. As to conditions: for MIC90: Vibrio cholerae, non-O139, 24 h.
Data set [2] has as its system Pseudomonas aeruginosa. The experiment in a line: Antibacterial activity against Pseudomonas aeruginosa ATCC 27853 assessed as growth inhibition after 24 hrs. The format is functional. An outline of the steps:
(§2)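 Log-phase bacteria adjusted to OD600 0.001 in nutrient broth. Peptide dilutions in 20 mM Tris–HCl pH 7.4 were added; buffer alone served as control. Incubation was 37 °C for 24 h. % inhibition was calculated from the OD600 change (24 h minus time zero) relative to the control change. MIC was the concentration giving >90% growth inhibition.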

In data set [3] the test system is Staphylococcus aureus. The experiment in a line: Antibacterial activity against Staphylococcus aureus ATCC 25923 assessed as growth inhibition after 24 hrs. In kind it is functional. As to conditions: for MIC90: Staphylococcus aureus, ATCC 25923, 24 h. An outline of the steps:
as §2

For data set [4], the system named is Escherichia coli. The experiment in a line: Antibacterial activity against Escherichia coli ATCC 25922 assessed as growth inhibition after 24 hrs. In kind it is functional. An outline of the steps:
as §2

The test system of data set [5] is Salmonella typhi. In words: Antibacterial activity against Salmonella typhi DMST 22842 assessed as growth inhibition after 24 hrs. As to conditions: for MIC90: Salmonella enterica, DMST 22842, 24 h. In kind it is functional, Salmonella enterica subsp. enterica serovar Typhi.
In data set [6] the test system is Staphylococcus epidermidis. In words: Antibacterial activity against Staphylococcus epidermidis ATCC 12228 assessed as growth inhibition after 24 hrs. The format is functional. To be noted: for MIC90: Staphylococcus epidermidis, ATCC 12228, 24 h. An outline of the steps: as §2
Data set [7] relates to Escherichia coli. The experiment in a line: Antibacterial activity against Escherichia coli ATCC 25922 assessed as appearance of blebs on cell surface at 10 X MIC after 1 min by SEM analysis. In kind it is functional, organism-based. Put shortly:
(§3)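 Bacterial suspension at OD600 0.1 was exposed to peptide at 10× MIC for 1 min and 60 min. The negative control was 20 mM Tris–HCl buffer. Cell morphology was then examined by scanning electron microscopy.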

In data set [8] the test system is RAW264.7. The experiment in a line: Cytotoxicity against mouse RAW264.7 cells assessed as cell viability at 1 to 91 ug/ml after 48 hrs by MTT assay. The format is cell-based. As to conditions: raw264.7, 48 h. An outline of the steps:
(§4)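 Monolayer cell viability was read by MTT. Results are given as mean ± SEM (n = 8). Significance was tested by one-way ANOVA with Scheffe's multiple range test (p < 0.05).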
(In general: Tetrazolium assays rely on reduction of a dye to a coloured formazan, in cell work by metabolically active cells.)

For data set [9], the system named is Vero. The experiment in a line: Cytotoxicity against african green monkey Vero cells assessed as cell viability at 1 to 91 ug/ml after 48 hrs by MTT assay. The format is cell-based. To be noted: chlorocebus sabaeus. An outline of the steps:
as §4

Data set [10] is described as follows: Therapeutic index, ratio of MHC for human RBC to MIC for Vibrio cholerae non-O1 non-O139. As to conditions: human red blood cells (RBC), read-out: TI. Put shortly:
(§5)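 Index was calculated as MHC/MIC. MHC was the lowest peptide concentration producing 5% hemolysis of human red blood cells. MIC was the concentration giving >90% inhibition of bacterial growth (OD600) after 24 h at 37 °C in nutrient broth, with bacteria starting at OD600 0.001.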

Data set [11] in a line: Therapeutic index, ratio of MHC for human RBC to MIC for Staphylococcus aureus ATCC 25923. As to conditions: human red blood cells (RBC), read-out: TI. Put shortly: as §5
A short description of data set [12]: Therapeutic index, ratio of MHC for human RBC to MIC for Pseudomonas aeruginosa ATCC 27853. To be noted: human red blood cells (RBC), read-out: TI. An outline of the steps:
as §5

Data set [13] in a line: Therapeutic index, ratio of MHC for human RBC to MIC for Escherichia coli ATCC 25922. As to conditions: human red blood cells (RBC), read-out: TI. An outline of the steps:
as §5

Data set [14] can be described thus: Therapeutic index, ratio of MHC for human RBC to MIC for Salmonella typhi DMST 22842. As to conditions: human red blood cells (RBC), read-out: TI. An outline of the steps: as §5
The nature of data set [15]: Therapeutic index, ratio of MHC for human RBC to MIC for Staphylococcus epidermidis ATCC 12228. As to conditions: human red blood cells (RBC), read-out: TI. Put shortly: as §5
Data set [16] in a line: Hemolytic activity in human RBC at 1 to 91 ug/ml. In kind it is ADME, cell-based. As to conditions: erythrocyte. An outline of the steps: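 Human red blood cells were exposed to peptide. Minimal hemolytic concentration was taken as the lowest peptide concentration producing 5% hemolysis.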
Data set [17] has as its system Staphylococcus epidermidis. In words: Bactericidal activity against Staphylococcus epidermidis ATCC 12228 assessed as reduction in CFU at 23 ug/mL after 48 hrs. The format is functional. Also noted: scale not given: the % may be the effect or the level left. Put shortly: (§6)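 After the 24 h, 37 °C broth-microdilution exposure (log-phase inoculum at OD600 0.001, peptide in 20 mM Tris–HCl pH 7.4), 5 μL from each well was plated on agar and incubated at 37 °C for 48 h. 100% bactericidal concentration was the concentration giving a 99.9% CFU reduction from the starting inoculum.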

The test system of data set [18] is Escherichia coli. The experiment in a line: Bactericidal activity against Escherichia coli ATCC 25922 assessed as reduction in CFU at 11 ug/mL after 48 hrs. The format is functional. On the set-up: scale not given: the % may be the effect or the level left. Put shortly: as §6
In data set [19] the test system is Salmonella typhi. In words: Antibacterial activity against Salmonella typhi DMST 22842 assessed as appearance of rough and wavy cell morphology at 10 X MIC after 1 min by SEM analysis. In kind it is functional, organism-based. To be noted: Salmonella enterica subsp. enterica serovar Typhi. An outline of the steps: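 Bacterial suspension (OD600 0.1) was incubated with peptide at 10×MIC for 1 and 60 min, with 20 mM Tris–HCl buffer as negative control. Cell morphology was examined by scanning electron microscopy.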

Data set [20] has as its system Staphylococcus epidermidis. The experiment in a line: Antibacterial activity against Staphylococcus epidermidis ATCC 12228 assessed as appearance of rough and wavy cell morphology at 10 X MIC after 1 min by SEM analysis. In kind it is functional, organism-based. Put shortly:
as §3

Data set [21] has as its system Escherichia coli. In words: Bactericidal activity against Escherichia coli ATCC 25922 assessed as reduction in CFU at 46 ug/mL after 48 hrs. Also noted: scale not given: the % may be the effect or the level left. In kind it is functional. Put shortly: as §6
Data set [22] has as its system Vibrio cholerae non-O1. The description is as §1. In kind it is functional.
Setting [23] is: Pseudomonas aeruginosa, ATCC 27853, 24 h.
[24] abbreviates: Escherichia coli, ATCC 25922, 24 h.

Broadly, the MIC90 is the lowest concentration that inhibits either 90% of growth or 90% of the strains tested, depending on the study. As to H-NGVQPKY-OH, the “growth inhibition (GI)” value in [1], in data set [2], in data set [3], in data set [4], in data set [5] and in data set [6] was less than 90% in each case. In addition, the MIC90 in [1], in data set [2] (setting [23]), in data set [3], in data set [4] (setting [24]), in data set [5] and in data set [6] was more than 200 µg/mL each time.
Regarding H-NGVQPKYKWWKWWKKWW-NH2, the outcome in data set [7] was Active. Also, the Activity entry is listed as “Non-toxic” in data set [8]; “Non-toxic” in data set [9]; “Non-toxic” in [16]; 100% in data set [17]; 100% in data set [18]. Also, the selectivity ratio is 4 in [10]; 1 in data set [11]; 0.5 in [12]; 4 in [13]; 2 in data set [14]; 2 in data set [15]. Also, the MIC90 in data set [1] stood at 11 µg/mL; in data set [2] (setting [23]) it was 91 µg/mL; in data set [3], 46 µg/mL; in data set [4] (setting [24]) it was 11 µg/mL; in data set [5], 23 µg/mL; in data set [6] it was 23 µg/mL.
For the substance H-NGVQPKYRWWRWWRRWW-NH2, the result in data set [19], in data set [20] and in data set [17] was Active. For the same substance, the Activity entry in [8] is “Non-toxic”; in data set [9], “Non-toxic”; in data set [16] it was “Non-toxic”; in data set [21] it was 100%. Moreover, the selectivity ratio in data set [10] came out at 1; in data set [11], 0.5; in [13], 1; in [14], 2; in data set [15], 2. Further, the MIC90 was 46 µg/mL in data set [1]; 91 µg/mL in [3]; 46 µg/mL in [4] (setting [24]); 23 µg/mL in data set [5]; 23 µg/mL in [6]. Further, in data set [2], the MIC90 result is “inactive”.
As to H-NGVQPKYRWWRWWRRWW-OH, the outcome in data set [19], in [20] and in [17] was Active. The Activity entry in [8] is “Toxic”; in data set [9], “Toxic”; in data set [16], “Toxic”; in [21], 100%. In addition, the selectivity ratio in data set [11] was less than 0.25; in data set [13], 0.5; in data set [14], less than 0.25; in data set [15] it was 1. In addition, the MIC90 entry in [22] and in data set [2] was “inactive” throughout. Besides, the “growth inhibition (GI)” value in data set [3] and in data set [5] was less than 90% in each case. Also, the MIC90 in data set [3] was more than 91 µg/mL; in data set [4] (setting [24]), 46 µg/mL; in data set [5], more than 91 µg/mL; in [6], 23 µg/mL.
With H-NGVQPKYRWWRWWRRWWW-OH, the selectivity ratio is less than 0.25 in [11], less than 0.25 in data set [13], less than 0.25 in [14] and 0.25 in data set [15]. The Activity result in [16] was “Toxic”. The MIC90 result in [22] and in data set [2] was “inactive” each time. The “growth inhibition (GI)” value in data set [3], in [4] and in [5] was less than 90% each time. Also, the MIC90 in data set [3] was more than 91 µg/mL; in data set [4] (setting [24]) it was more than 91 µg/mL; in [5] it was more than 91 µg/mL; in data set [6], 91 µg/mL.
With H-NGVQPKYRWWRWWRRWWWW-NH2, the selectivity ratio in data set [11] was less than 0.06; in data set [12], less than 0.06; in data set [13], less than 0.06; in data set [14] it was less than 0.06; in data set [15] it was 0.06. In data set [16], the Activity entry was “Toxic”. Besides, the MIC90 result in data set [22] is “inactive”. Also, the “growth inhibition (GI)” value in data set [2], in data set [3], in data set [4] and in data set [5] was less than 90% each time. Also, the MIC90 was more than 91 µg/mL in [2] (setting [23]); more than 91 µg/mL in data set [3]; more than 91 µg/mL in [4] (setting [24]); more than 91 µg/mL in data set [5]; 91 µg/mL in data set [6].
Turning to H-NGVQPWYKWWKWWKKWW-NH2, the selectivity ratio in data set [10] is 0.06; in data set [11], less than 0.06; in [13], less than 0.06; in [14] it was less than 0.06; in data set [15], 0.06. Also, the Activity result in data set [16] is on record as “Toxic”. Further, the MIC90 in data set [1] was 91 µg/mL; in data set [3], more than 91 µg/mL; in data set [4] (setting [24]), more than 91 µg/mL; in data set [5], more than 91 µg/mL; in data set [6], 91 µg/mL. Moreover, the MIC90 entry in [2] is “inactive”. In addition, the “growth inhibition (GI)” value in data set [3], in data set [4] and in [5] was less than 90% in each case.
For the substance H-RWWRWWRRWW-NH2, the selectivity ratio in data set [10] is 0.08; in data set [11], less than 0.02; in data set [12] it was 0.04; in data set [13], less than 0.02; in data set [14], less than 0.02; in data set [15], less than 0.02. For the same substance, the Activity result in data set [16] was “Toxic”. In addition, the MIC90 in [1] was 23 µg/mL; in [2] (setting [23]), 46 µg/mL; in [3] it was more than 91 µg/mL; in data set [4] (setting [24]) it was more than 91 µg/mL; in [5] it was more than 91 µg/mL; in data set [6], more than 91 µg/mL. The “growth inhibition (GI)” value in [3], in data set [4], in data set [5] and in data set [6] was less than 90% each time.
Turning to H-RWWRWWRRWWW-NH2, the selectivity ratio in data set [10], in data set [11], in [14] and in data set [15] was less than 0.02 each time. Besides, the Activity result in data set [16] was “Toxic”. For the same substance, the “growth inhibition (GI)” value in data set [1], in [3], in [5] and in data set [6] was less than 90% in each case. Also, the MIC90 in data set [1], in data set [3], in data set [5] and in data set [6] was more than 91 µg/mL throughout. Moreover, the MIC90 result in [2] and in [4] was “inactive” in each case.
